One may read the IC50 as the concentration at which inhibition is half-maximal. A lower IC50 goes with inhibition by little substance.

We go through 18 molecules from ChEMBL document CHEMBL1144696, “Overcoming drug resistance to heme-targeted antimalarials by systematic side chain variation of 7-chloro-4-aminoquinolines” (J Med Chem, 2008).

Assay [1] relates to Plasmodium falciparum. Description: Antiplasmodial activity against chloroquine-resistant Plasmodium falciparum Dd2 after 72 hrs by SYBR green 1 assay. It is filed as functional, organism-based. Particulars: Dd2, 72 h. Put shortly:
(§1)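 P. falciparum growth inhibition measured by SYBR Green I intercalation. Each strain was tested separately. IC50 calculated from triplicate experiments. Values are averages of two separate determinations, each run in triplicate.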

The test system of assay [2] is Plasmodium falciparum. Description: Selectivity for chloroquine-resistant Plasmodium falciparum Dd2 over chloroquine-sensitive Plasmodium falciparum HB3 as IC50 ratio by SYBR green assay. It is filed as functional. A digest of the protocol: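 Selectivity index is IC50 for Dd2 divided by IC50 for HB3. Both IC50s come from the SYBR Green I assay, averaging two determinations each run in triplicate.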

The subject of assay [3] is Plasmodium falciparum. Description: Antiplasmodial activity against chloroquine-sensitive Plasmodium falciparum GCO3 after 72 hrs by SYBR green 1 assay. It is filed as functional, organism-based. Particulars: GCO3, 72 h. A digest of the protocol:
as §1

For assay [4], the system named is Plasmodium falciparum. Description: Antiplasmodial activity against chloroquine-resistant Plasmodium falciparum FCB after 72 hrs by SYBR green 1 assay. It is filed as functional, organism-based. A digest of the protocol:
as §1

The test system of assay [5] is Plasmodium falciparum. Description: Selectivity index for chloroquine-resistant Plasmodium falciparum FCB to chloroquine-sensitive Plasmodium falciparum GCO3 by SYBR green IC50 ratio. It is filed as functional.
For assay [6], the system named is Plasmodium falciparum. Description: Antiplasmodial activity against chloroquine-sensitive Plasmodium falciparum HB3 after 72 hrs by SYBR green 1 assay. Conditions: HB3, 72 h. It counts as functional, organism-based. A digest of the protocol:
as §1

Consider `CCN(CC)CCCN(CC)CCCCNc1ccnc2cc(Cl)ccc12`, for which the IC50 in the assay on Plasmodium falciparum [1] is 84.6 nM; in the assay on Plasmodium falciparum [3], 87.4 nM; in the assay on Plasmodium falciparum [4], 156 nM; with Plasmodium falciparum [6], 24.1 nM. Besides, the “Ratio IC50” value is 3.52 in the assay with Plasmodium falciparum [2] and 1.78 in the assay on Plasmodium falciparum [5].
With `CCN(CC)CCCNCCCCCCNc1ccnc2cc(Cl)ccc12`, the 50% inhibitory concentration (IC50) in the assay on Plasmodium falciparum [1] worked out at 269 nM; in the assay with Plasmodium falciparum [3] it was 129 nM; in the assay with Plasmodium falciparum [4], 216 nM; with Plasmodium falciparum [6] it was 82.8 nM. Also, the “Ratio IC50” value with Plasmodium falciparum [2] was 3.25; in the assay with Plasmodium falciparum [5] it was 1.67.
Regarding `CCN(CC)CCCN(CC)CCNc1ccnc2cc(Cl)ccc12`, the IC50 came to 31.2 nM in the assay on Plasmodium falciparum [1], 37.7 nM in the assay with Plasmodium falciparum [3], 52.7 nM with Plasmodium falciparum [4] and 27.3 nM with Plasmodium falciparum [6].
Regarding `CCN(CC)CCCN(CC)CCCCCNc1ccnc2cc(Cl)ccc12`, the IC50 is 43.4 nM in the assay on Plasmodium falciparum [1], 55.2 nM in the assay on Plasmodium falciparum [3], 66.8 nM in the assay on Plasmodium falciparum [4] and 15.7 nM with Plasmodium falciparum [6]. Further, the “Ratio IC50” value stood at 2.76 in the assay with Plasmodium falciparum [2] and 1.21 in the assay on Plasmodium falciparum [5].
On to `CCN(CC)CCCN(CCCN(CC)CC)c1ccnc2cc(Cl)ccc12`, for which the IC50 is 128 nM with Plasmodium falciparum [1], 96.6 nM in the assay on Plasmodium falciparum [3], 186 nM in the assay with Plasmodium falciparum [4] and 187 nM in the assay on Plasmodium falciparum [6]. In addition, the “Ratio IC50” value in the assay on Plasmodium falciparum [2] is on record as 0.68; with Plasmodium falciparum [5], 1.92.
On to `CCN(CC)CCCCN(CCCCN(CC)CC)c1ccnc2cc(Cl)ccc12`, for which the half-inhibitory concentration (IC50) stood at 882 nM in the assay on Plasmodium falciparum [1], 517 nM with Plasmodium falciparum [3], 1060 nM in the assay on Plasmodium falciparum [4] and 716 nM with Plasmodium falciparum [6]. The “Ratio IC50” value in the assay on Plasmodium falciparum [2] was found to be 1.23; in the assay on Plasmodium falciparum [5], 2.05.
For `CC(C)N(CCCCN(CCCCN(C(C)C)C(C)C)c1ccnc2cc(Cl)ccc12)C(C)C`, the IC50 was found to be 2550 nM in the assay on Plasmodium falciparum [1], 1510 nM in the assay with Plasmodium falciparum [3], 2220 nM with Plasmodium falciparum [4] and 1310 nM in the assay on Plasmodium falciparum [6]. In addition, the “Ratio IC50” value in the assay with Plasmodium falciparum [2] is 1.94; in the assay with Plasmodium falciparum [5] it was 1.47.
On to `CCN(CC)CCCNCCCNc1ccnc2cc(Cl)ccc12`, for which the IC50 was determined as 56.3 nM in the assay with Plasmodium falciparum [1], 64.8 nM in the assay with Plasmodium falciparum [3], 73.7 nM in the assay on Plasmodium falciparum [4] and 27.3 nM in the assay with Plasmodium falciparum [6]. Besides, the “Ratio IC50” value with Plasmodium falciparum [2] is 2.06; with Plasmodium falciparum [5], 1.14.
In the case of `CC(C)NC1CCCC(Nc2ccnc3cc(Cl)ccc23)C1` (centres undefined), the IC50 in the assay on Plasmodium falciparum [1] was determined as 76.1 nM; in the assay on Plasmodium falciparum [3] it was 26.1 nM; in the assay on Plasmodium falciparum [4] it was 110 nM; with Plasmodium falciparum [6], 27.8 nM. Moreover, the “Ratio IC50” value stood at 2.74 with Plasmodium falciparum [2] and 4.21 in the assay on Plasmodium falciparum [5].
As for `CCN(CC)CCCNCCCCNc1ccnc2cc(Cl)ccc12`, the IC50 in the assay with Plasmodium falciparum [1] is 170 nM; in the assay on Plasmodium falciparum [3], 139 nM; in the assay with Plasmodium falciparum [4], 189 nM; with Plasmodium falciparum [6] it was 72.5 nM. In addition, the “Ratio IC50” value is listed as 2.34 in the assay with Plasmodium falciparum [2] and 1.36 with Plasmodium falciparum [5].
Consider `CCN(CC)CCCNCCNc1ccnc2cc(Cl)ccc12`, for which the IC50 in the assay on Plasmodium falciparum [1] was 129 nM; in the assay on Plasmodium falciparum [3] it was 118 nM; in the assay with Plasmodium falciparum [4], 146 nM; in the assay on Plasmodium falciparum [6], 29.2 nM.
As for `CCN(CC)CCCN(CC)CCCNc1ccnc2cc(Cl)ccc12`, the IC50 with Plasmodium falciparum [1] was 28.1 nM; in the assay on Plasmodium falciparum [3], 27.6 nM; with Plasmodium falciparum [4], 49.1 nM; with Plasmodium falciparum [6], 21.2 nM. For the same molecule, the “Ratio IC50” value was 1.33 in the assay with Plasmodium falciparum [2] and 1.78 in the assay with Plasmodium falciparum [5].
On to `CCN(CC)CCCNCCCCCNc1ccnc2cc(Cl)ccc12`, for which the IC50 came out at 103 nM with Plasmodium falciparum [1], 68.7 nM with Plasmodium falciparum [3], 97.3 nM with Plasmodium falciparum [4] and 46 nM in the assay on Plasmodium falciparum [6]. For the same molecule, the entries for the “Ratio IC50” value in the assay on Plasmodium falciparum [2] and in the assay with Plasmodium falciparum [5] were 2.25 and 1.42, respectively.
For the molecule `CCN(CC)C1CCCC(Nc2ccnc3cc(Cl)ccc23)C1` (centres undefined), the IC50 is 80 nM with Plasmodium falciparum [1], 40.6 nM in the assay with Plasmodium falciparum [3], 113 nM with Plasmodium falciparum [4] and 26.3 nM in the assay with Plasmodium falciparum [6]. For the same molecule, the “Ratio IC50” value was 3.04 in the assay on Plasmodium falciparum [2] and 2.78 in the assay with Plasmodium falciparum [5].
For the molecule `CC(C)NC1CCC(Nc2ccnc3cc(Cl)ccc23)CC1` (centres undefined), the IC50 was 75.7 nM with Plasmodium falciparum [1], 19.5 nM in the assay with Plasmodium falciparum [3], 66 nM in the assay on Plasmodium falciparum [4] and 31.3 nM with Plasmodium falciparum [6]. Further, the “Ratio IC50” value in the assay on Plasmodium falciparum [2] was 2.42; with Plasmodium falciparum [5] it was 3.89.
For `CCN(CC)CCCN(CC)CCCCCCNc1ccnc2cc(Cl)ccc12`, the IC50 was determined as 274 nM with Plasmodium falciparum [1], 175 nM in the assay with Plasmodium falciparum [3], 263 nM in the assay with Plasmodium falciparum [4] and 62.9 nM in the assay on Plasmodium falciparum [6]. Besides, the “Ratio IC50” value in the assay with Plasmodium falciparum [2] is 4.36; with Plasmodium falciparum [5], 1.5.
As to `CC(C)N(CCCN(CCCN(C(C)C)C(C)C)c1ccnc2cc(Cl)ccc12)C(C)C`, the IC50 was 99.8 nM with Plasmodium falciparum [1], 42.4 nM in the assay on Plasmodium falciparum [3], 104 nM in the assay on Plasmodium falciparum [4] and 44.1 nM with Plasmodium falciparum [6]. Besides, the entries for the “Ratio IC50” value in the assay with Plasmodium falciparum [2] and with Plasmodium falciparum [5] were 2.26 and 2.45, respectively.
In the case of `CCN(CC)C1CCC(Nc2ccnc3cc(Cl)ccc23)CC1` (centres undefined), the IC50 in the assay on Plasmodium falciparum [1] was 51.8 nM; in the assay on Plasmodium falciparum [3] it was 32 nM; with Plasmodium falciparum [4] it was 57.6 nM; with Plasmodium falciparum [6] it was 25.5 nM. For the same molecule, the figures for the “Ratio IC50” value in the assay on Plasmodium falciparum [2] and with Plasmodium falciparum [5] were 2.03 and 1.8, respectively.
